Source: PubChem (several laboratories)
p97 inhibitor – inhibitors of human p97 ATPase, primary screen, biochemical | recombinant p97 ATPase, Kinase-Glo ATP luminescence, 3 h | 220,000 compounds, 0.42% hits | inhibition, % at 8 µM; in the data active means inhibition above about 15%
Mdm2 ligase inh – MDM2-luciferase reporter signal enhancers, primary screen, MDM2 E3 ligase inhibitor project, cell-based, luminescence, 1536-well; E3 ubiquitin-protein ligase Mdm2 (Homo sapiens), Q00987; 210,000 compounds, 0.11% hits; signal enhancement, % at 5 µM; cell-based MDM2 ubiquitination luciferase reporter, 2 h; 0 = plate control, 100 = twice control, blank-subtracted;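 active means signal enhancement of 30% or more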;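 further: luminescence tracks abundance of the self-degrading MDM2-luciferase fusion protein; higher signal means inhibition of MDM2 E3 ligase activity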
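Test system: mammalian cells stably expressing self-ubiquitinating, self-degrading MDM2 E3–luciferase fusion; Amount: 2000 cells in each well; Medium: DMEM; Schedule: 4 h settle plus 2 h compound, 37 °C; Technique: SteadyLite luciferase luminescence after 15 min room-temperature reagent incubation; Benchmarks: plate control and blank wells.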
APP 5'UTR act – activators of APP 5'UTR luciferase reporter, primary screen, SH-SY5Y cells | SH-SY5Y APP 5'UTR luciferase reporter, luminescence; zero percent = DMSO vehicle wells | activation, % at 2 µM | 190,000 compounds, 1% hits | AID 1276, 2008;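 active means activation above a set limit, based on mean plus 3 SD of controls, cut at about 140% in these data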
Wee1 stabilizer – Wee1 degradation inhibitors, primary screen, cell-based, HeLa, Wee1K328M-luciferase, luminescence; HeLa Luc-Wee1K328M stability; 100% = proteasome inhibitor MG132 effect; Wee1-like protein kinase (Homo sapiens), P30291; reporter increase, % at 5 µM; AID 1321, 2008; 220,000 compounds, 1.2% hits;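 active means activation above the mean of all tested compounds plus 3 SD, set per screening run, cut at about 8.8% in these data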;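 further: cells exposed to compound for 20 h before luminescence read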
Target sequence (P30291 whole entry K328M): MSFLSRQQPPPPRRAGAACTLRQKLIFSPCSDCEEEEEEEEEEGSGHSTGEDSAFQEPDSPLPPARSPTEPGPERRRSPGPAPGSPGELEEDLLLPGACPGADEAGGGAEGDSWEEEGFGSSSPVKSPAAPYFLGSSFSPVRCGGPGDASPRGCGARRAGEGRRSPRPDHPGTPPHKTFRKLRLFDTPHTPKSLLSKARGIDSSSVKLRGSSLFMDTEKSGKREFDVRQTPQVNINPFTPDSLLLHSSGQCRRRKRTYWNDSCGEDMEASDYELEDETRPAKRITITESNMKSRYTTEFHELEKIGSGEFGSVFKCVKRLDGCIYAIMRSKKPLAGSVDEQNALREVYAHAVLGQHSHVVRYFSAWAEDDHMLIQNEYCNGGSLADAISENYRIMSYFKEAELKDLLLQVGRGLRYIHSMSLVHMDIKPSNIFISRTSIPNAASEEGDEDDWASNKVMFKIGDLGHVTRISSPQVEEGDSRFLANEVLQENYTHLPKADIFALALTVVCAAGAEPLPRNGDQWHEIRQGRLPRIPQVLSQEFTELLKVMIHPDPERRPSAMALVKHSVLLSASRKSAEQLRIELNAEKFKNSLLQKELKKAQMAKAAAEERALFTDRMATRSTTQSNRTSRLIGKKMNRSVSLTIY
STAT1 activator – STAT1 signaling activators, primary screen, cell-based, HTS, luciferase reporter | 200,000 compounds, 2.6% hits | activation (% of control), % at 5.5 µM | NIH 3T3 STAT1-luciferase reporter, IFN-gamma, luminescence; 100% = IFN-gamma alone, no compound;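 active means activation above the screen-wide mean activation plus 3 SD, cut at about 130% in these data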
NF-kB neuron act – activators of NF-kB expression in neurons, primary screen, cell-based, HTS; human neuronal cells, NF-kB reporter expression; active compounds read high; fold change at 12.5 µM; 190,000 compounds, 1.6% hits; AID 1239, 2008; in the data active means fold change above about 3.3
Numbers stand for hits. Rows were chosen to be rich in hits. Some 4.6% of all compounds tested hit in one or more screens of this group.

Results for Nc1nc(-c2ccc(-c3ccccc3)cc2)cs1 ?
p97 inhibitor: inactive; Mdm2 ligase inh: inactive; APP 5'UTR act: 179; Wee1 stabilizer: inactive; STAT1 activator: 141; NF-kB neuron act: 7.9

What do the screens show for `CC(=O)n1nc(-c2ccc(C)cc2)nc1NCc1ccco1`?
p97 inhibitor: inactive; Mdm2 ligase inh: inactive; APP 5'UTR act: inactive; Wee1 stabilizer: inactive; STAT1 activator: inactive; NF-kB neuron act: inactive

How did Nc1nc(-c2ccc(Cl)cc2)cc(C(F)(F)F)n1 do in these assays?
p97 inhibitor: inactive; Mdm2 ligase inh: inactive; APP 5'UTR act: inactive; Wee1 stabilizer: inactive; STAT1 activator: inactive; NF-kB neuron act: inactive

Results for COc1cc(/C=N/NC(=O)C(=O)NCc2ccco2)cc(Br)c1O ?
p97 inhibitor: inactive; Mdm2 ligase inh: inactive; Wee1 stabilizer: inactive

How did Cc1cccc(N/C(N)=N/c2nc(CSc3ccc(Cl)cc3)cc(=O)[nH]2)c1 do in these assays?
p97 inhibitor: inactive; Mdm2 ligase inh: inactive; Wee1 stabilizer: 11

How did O=C(O)/C=C/c1ccc(S(=O)(=O)Nc2ccc(C(=O)NCC(=O)O)cc2)cc1 do in these assays?
p97 inhibitor: inactive; Mdm2 ligase inh: inactive; APP 5'UTR act: inactive; Wee1 stabilizer: inactive; STAT1 activator: inactive; NF-kB neuron act: inactive

How did CCn1ncc(/C=C/C(=O)c2ccccc2)c1C do in these assays?
p97 inhibitor: inactive; Mdm2 ligase inh: inactive; APP 5'UTR act: 198; Wee1 stabilizer: inactive; STAT1 activator: 133; NF-kB neuron act: inactive

What do the screens show for `CC(=O)NC1C(OCc2ccccc2)OC2COC(C)(C)OC2C1O` (stereo not drawn)?
p97 inhibitor: inactive; Mdm2 ligase inh: inactive; APP 5'UTR act: inactive; Wee1 stabilizer: inactive; STAT1 activator: inactive; NF-kB neuron act: inactive

How did Cc1nnc(N/N=C/c2cccc(OCc3ccc(Cl)c(Cl)c3)c2)n1N do in these assays?
p97 inhibitor: inactive; Mdm2 ligase inh: inactive; APP 5'UTR act: inactive; Wee1 stabilizer: inactive; STAT1 activator: 140.5; NF-kB neuron act: inactive

Results for CCCCSc1nnc(-c2ccccc2)c2ccccc12 ?
p97 inhibitor: inactive; Mdm2 ligase inh: inactive; APP 5'UTR act: inactive; Wee1 stabilizer: inactive; STAT1 activator: inactive; NF-kB neuron act: inactive

What do the screens show for `Cc1ccc(NC(=O)C2(NC(=O)c3ccccn3)CCCCC2)cc1Br`?
p97 inhibitor: inactive; Mdm2 ligase inh: inactive; APP 5'UTR act: inactive; Wee1 stabilizer: inactive; STAT1 activator: inactive; NF-kB neuron act: inactive

What do the screens show for `COCc1nnc(NS(=O)(=O)c2ccc(NC(C)=O)cc2)s1`?
p97 inhibitor: inactive; Mdm2 ligase inh: inactive; APP 5'UTR act: inactive; Wee1 stabilizer: 9.9; STAT1 activator: inactive; NF-kB neuron act: inactive

What do the screens show for `CCC(=O)N(CC)c1nc(-c2ccc(OC)cc2)cs1`?
p97 inhibitor: inactive; Mdm2 ligase inh: inactive; APP 5'UTR act: inactive; Wee1 stabilizer: inactive; STAT1 activator: 143; NF-kB neuron act: inactive

Results for COc1ccc(/C=N/NC(=O)c2nc(-c3ccccc3)cc(-c3ccccc3)n2)cc1O ?
p97 inhibitor: inactive; Mdm2 ligase inh: inactive; APP 5'UTR act: inactive; Wee1 stabilizer: inactive; STAT1 activator: 130.8; NF-kB neuron act: inactive

Results for COc1ccc(C(=O)/C=C/Nc2ccc([N+](=O)[O-])cc2)cc1 ?
p97 inhibitor: inactive; Mdm2 ligase inh: inactive; APP 5'UTR act: inactive; Wee1 stabilizer: inactive; STAT1 activator: 132.2; NF-kB neuron act: inactive

Results for Cc1ccc2nc(=O)c(NNc3ccccc3)cnc2c1 ?
p97 inhibitor: inactive; Mdm2 ligase inh: inactive; APP 5'UTR act: inactive; Wee1 stabilizer: inactive; STAT1 activator: 139.4; NF-kB neuron act: inactive

What do the screens show for `O=C(CSc1ncnc2ccccc12)NCC(=O)c1ccccc1`?
p97 inhibitor: inactive; Mdm2 ligase inh: inactive; APP 5'UTR act: inactive; Wee1 stabilizer: 10.3; STAT1 activator: inactive; NF-kB neuron act: inactive

How did CCC(Oc1ccccc1)C(=O)Nc1ccsc1C(=O)OC (stereo not drawn) do in these assays?
p97 inhibitor: inactive; Mdm2 ligase inh: inactive; APP 5'UTR act: inactive; Wee1 stabilizer: inactive; STAT1 activator: inactive; NF-kB neuron act: inactive

What do the screens show for `CN(c1ccccc1)S(=O)(=O)c1cccc(NC(=O)COC(=O)C2CCCCC2)c1`?
p97 inhibitor: inactive; Mdm2 ligase inh: inactive; Wee1 stabilizer: inactive

Results for CCOc1ccc(N/C=C\C(=O)c2ccc3c(c2)OCO3)cc1 ?
p97 inhibitor: inactive; APP 5'UTR act: inactive; Wee1 stabilizer: inactive; STAT1 activator: 131; NF-kB neuron act: inactive

How did O=C(/C=C/Nc1cccc([N+](=O)[O-])c1)c1ccco1 do in these assays?
p97 inhibitor: inactive; APP 5'UTR act: inactive; Wee1 stabilizer: inactive; STAT1 activator: inactive

Results for O=C(O)c1csc(-c2ccccc2)n1 ?
p97 inhibitor: inactive; Wee1 stabilizer: inactive

Results for Cc1nnsc1C(=O)NNc1ccc(Cl)cc1 ?
p97 inhibitor: inactive; Mdm2 ligase inh: inactive; Wee1 stabilizer: inactive

Results for CN(C)C(=O)c1ccc(N/C=C(\C=O)c2nc3ccccc3o2)cc1 ?
p97 inhibitor: inactive; Mdm2 ligase inh: inactive; APP 5'UTR act: inactive; Wee1 stabilizer: inactive; STAT1 activator: inactive; NF-kB neuron act: inactive

Results for C/C(=N/NC(=O)c1ccccc1)c1ccc(NC(=O)C(F)(F)F)cc1 ?
p97 inhibitor: inactive; Mdm2 ligase inh: inactive; APP 5'UTR act: inactive; Wee1 stabilizer: inactive; STAT1 activator: inactive; NF-kB neuron act: inactive

Results for CC1(C)CC(=O)c2cnc(N3CCc4ccccc4C3)nc2C1 ?
p97 inhibitor: inactive; Mdm2 ligase inh: inactive; APP 5'UTR act: inactive; Wee1 stabilizer: inactive; STAT1 activator: 133; NF-kB neuron act: inactive

What do the screens show for `O=C(Nc1ccccn1)c1cc2ccccc2o1`?
p97 inhibitor: inactive; Mdm2 ligase inh: inactive; APP 5'UTR act: inactive; Wee1 stabilizer: inactive; STAT1 activator: inactive; NF-kB neuron act: inactive

Results for Cn1c(-c2ccccc2)c(C=O)c2ccccc21 ?
p97 inhibitor: inactive; Mdm2 ligase inh: inactive; APP 5'UTR act: inactive; Wee1 stabilizer: inactive; STAT1 activator: inactive; NF-kB neuron act: inactive

Results for COc1ccc2cc3cc(C(=O)NCc4ccco4)oc3nc2c1 ?
p97 inhibitor: inactive; Mdm2 ligase inh: inactive; APP 5'UTR act: inactive; Wee1 stabilizer: inactive; STAT1 activator: inactive; NF-kB neuron act: inactive
